Source: PubChem BioAssay (SRMLSC)
Shown is part of a subset that was picked to be rich in hits.
H69AR growth 86K: blocks growth of human H69AR lung tumor cells. H69AR lung tumor viability, ATP luminescence, 72 h; hits give low values. viability, % at 10 µM. hit rate 6% among 85,000;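 active = viability at or below 40%; inactive = viability above 40%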;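 note: multidrug resistant small cell line overexpressing MRP-1 efflux transporter; 100% = mean luminescence of untreated control wells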
Fibroblast inh: blocks proliferation of human lung fibroblasts; LL 47 human lung fibroblast viability, ATP luminescence; hits give low values; viability, % at 10 µM; hit rate 1.1% among 85,000; AID 719;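 active = viability at or below 50% in the single dose screen; inactive = viability above 50%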;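 note: compound exposure lasted 72 h before the ATP readout; 100% = median luminescence of untreated cell-only wells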
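test system = LL 47 human lung fibroblasts | amount = 1,150 fibroblasts seeded per well | medium = 15% FBS in IMEM | times = overnight cell rest, 72 h compound treatment at 37 °C | measured by = CellTiter-Glo luminescence measuring cellular ATP | read-out = viability percentage against median untreated-cell control | benchmarks = cell-only wells, no compound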
HCT116 bCat-KO: beta-catenin-lacking colon tumor cell growth suppression | HCT116 beta-catenin knockout viability, CellTiter-Glo, 60 h; hits give low values | viability, % at 10 µM | AID 818 | hit rate 1.5% among 140,000;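 active = viability at or under a set limit, the compound median less 4 SD, cut at about 6% in these data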;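 note: 0% = Hyamine 1622 control at 20 µM and 100% = untreated cell control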
HUVEC prolif 384: blocks proliferation of human endothelial cells; hit rate 1.1% among 86,000; viability, % at 10 µM (by protocol); HUVEC proliferation, CellTiter-Glo luminescence, 72 h; hits give low values;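 active = viability at or below 30%; inactive = viability above 30%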;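 note: 100% = median luminescence of DMSO-only cell control wells on each plate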
HCT116 PTEN-null: suppresses growth of cells with PTEN deletion. hit rate 1.2% among 140,000. viability, % at 10 µM. HCT116 PTEN-null viability, CellTiter-Glo, 60 h; hits give low values;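 active = viability at or below a set limit, 4 SD under the median of all tested compounds, cut at about 3.7% in these data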;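 note: PTEN knockout HCT116 line with beta catenin targeted HCT116 as companion control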
* marks the source's active call; other numbers are inactive results.

Results for C/C(O)=C(\C#N)c1nc2ccccc2[nH]1 ?
HCT116 bCat-KO: 73; HCT116 PTEN-null: 69

What do the screens show for `O=C(CC(=O)c1ccccc1O)c1ccc(F)cc1`?
HCT116 bCat-KO: 54; HCT116 PTEN-null: 46

How did O=C(O)CCc1nc2cccnc2n1Cc1ccccc1 do in these assays?
H69AR growth 86K: 73; Fibroblast inh: 96; HCT116 bCat-KO: 95; HUVEC prolif 384: 101; HCT116 PTEN-null: 96

Results for CCC(CC)NC(=O)Cc1ccccc1OC ?
H69AR growth 86K: 87; Fibroblast inh: 94; HCT116 bCat-KO: 95; HUVEC prolif 384: 86; HCT116 PTEN-null: 96

What do the screens show for `O=C(N/N=C/c1c[nH]c2ccccc12)c1cc(-c2ccc(-c3ccccc3)cc2)n[nH]1`?
HCT116 bCat-KO: 1.1*; HCT116 PTEN-null: 1.3*

How did Cc1ccc(-c2nn(C)c(=O)c3ccccc23)cc1CO do in these assays?
HCT116 bCat-KO: 93; HCT116 PTEN-null: 99

Results for CCN(CC)S(=O)(=O)c1ccc2c(c1)nc(CCC(=O)Nc1cccc(C(F)(F)F)c1)n2CC ?
H69AR growth 86K: 14*; Fibroblast inh: 91; HCT116 bCat-KO: 72; HUVEC prolif 384: 70; HCT116 PTEN-null: 70

How did CCCC/C(C)=N\NC(=O)CNS(=O)(=O)c1ccc([N+](=O)[O-])cc1 do in these assays?
HCT116 bCat-KO: 0.5*; HCT116 PTEN-null: 0.4*

What do the screens show for `S=C(Nc1ccccc1)c1ccccn1`?
H69AR growth 86K: 1.2*; Fibroblast inh: 96; HCT116 bCat-KO: 31; HUVEC prolif 384: 93; HCT116 PTEN-null: 10

What do the screens show for `Cc1ccc(C)c(NC2=C(Cl)C(=O)OC2OC(=O)c2ccco2)c1` (stereo not given)?
H69AR growth 86K: 9.4*; Fibroblast inh: 91; HCT116 bCat-KO: 76; HUVEC prolif 384: 79; HCT116 PTEN-null: 72

What do the screens show for `CCN(CC)c1nc(N)c2c(N)nc3c(c2c1C#N)CC(c1ccccc1)O3` (stereo not given)?
H69AR growth 86K: 59; Fibroblast inh: 86; HCT116 bCat-KO: 78; HUVEC prolif 384: 72; HCT116 PTEN-null: 62

Results for CCCN1Cc2cccc(C(=O)Nc3ccc(-c4nc5ccccc5[nH]4)cc3)c2C1=O ?
HCT116 bCat-KO: 102; HCT116 PTEN-null: 102

Results for COc1cccc(/C=C(/C#N)c2ccc(F)cc2)c1OCc1cccc(C(=O)O)c1 ?
HCT116 bCat-KO: 99; HCT116 PTEN-null: 101

How did CCN1CCN(Cc2ccc(OCc3ccccc3)cc2)CC1 do in these assays?
H69AR growth 86K: 88; Fibroblast inh: 93; HCT116 bCat-KO: 1.0*; HUVEC prolif 384: 85; HCT116 PTEN-null: 1.2*

What do the screens show for `Cc1ccc(-c2nn(C)c(=O)c3ccccc23)cc1CNC(=O)CN1CCOCC1`?
H69AR growth 86K: 64; Fibroblast inh: 94; HCT116 bCat-KO: 93; HUVEC prolif 384: 101; HCT116 PTEN-null: 91

How did O=C(Nc1ccc(-c2nc3ccccc3[nH]2)cc1)c1ccc2c(c1)OCO2 do in these assays?
HCT116 bCat-KO: 2.6*; HCT116 PTEN-null: 2.5*

Results for CCOC(=O)c1ccccc1NC(=O)CN(c1ccccc1)S(=O)(=O)N(C)C ?
H69AR growth 86K: 38*; Fibroblast inh: 98; HCT116 bCat-KO: 65; HUVEC prolif 384: 81; HCT116 PTEN-null: 70

How did Cc1ccccc1C(=O)Nc1nnc(-c2ccc(F)cc2)o1 do in these assays?
H69AR growth 86K: 36*; Fibroblast inh: 85; HCT116 bCat-KO: 12; HUVEC prolif 384: 65; HCT116 PTEN-null: 13

Results for CCc1ccc2c(c1)C1(NN=C(c3ccc(C)cc3)S1)C(=O)N2 (stereo not given) ?
H69AR growth 86K: 2.3*; Fibroblast inh: 47*; HCT116 bCat-KO: 1.4*; HUVEC prolif 384: 9.8*; HCT116 PTEN-null: 1.7*

Results for c1ccc2c(c1)[nH]c1c(NCC3CCCO3)ncnc12 (stereo not given) ?
H69AR growth 86K: 70; Fibroblast inh: 93; HCT116 bCat-KO: 72; HUVEC prolif 384: 87; HCT116 PTEN-null: 80

How did CCOc1ccc2nc(NC(NC(=O)CC)(C(=O)OC)C(F)(F)F)sc2c1 (stereo not given) do in these assays?
H69AR growth 86K: 79; Fibroblast inh: 100; HCT116 bCat-KO: 91; HUVEC prolif 384: 90; HCT116 PTEN-null: 91

Results for O=C(Nc1cccc(C(F)(F)F)c1)Nc1ccc(N2CCCC2)c(S(=O)(=O)Nc2ccccc2Cl)c1 ?
HCT116 bCat-KO: 1.5*; HCT116 PTEN-null: 1.5*

Results for CN(C)CCCN(C(=O)c1sc2ccccc2c1Cl)c1nc2ccc(F)cc2s1 ?
HCT116 bCat-KO: 102; HCT116 PTEN-null: 98

Results for O=C(/C=C/c1cccc([N+](=O)[O-])c1)Nc1ccc(NC(=O)c2cccs2)cc1 ?
HCT116 bCat-KO: 56; HCT116 PTEN-null: 51

How did Cc1c(CCC(C)C)c(=O)n2c([nH]c3ccccc32)c1C#N do in these assays?
H69AR growth 86K: 31*; Fibroblast inh: 90; HCT116 bCat-KO: 81; HUVEC prolif 384: 74; HCT116 PTEN-null: 76

How did Cc1sc(NC(=O)CSc2nnc(COc3ccc(Cl)cc3)n2C)c(C#N)c1C do in these assays?
H69AR growth 86K: 31*; Fibroblast inh: 87; HCT116 bCat-KO: 77; HUVEC prolif 384: 60; HCT116 PTEN-null: 85

How did CCOC(=O)c1nc2ccccc2nc1C do in these assays?
HCT116 bCat-KO: 91; HCT116 PTEN-null: 104

How did O=C(N/N=C/c1ccco1)c1cc(-c2ccc3ccccc3c2)n[nH]1 do in these assays?
H69AR growth 86K: 1.8*; Fibroblast inh: 76; HCT116 bCat-KO: 48; HUVEC prolif 384: 3.7*; HCT116 PTEN-null: 27

What do the screens show for `CCOc1ccccc1NC(=O)c1ccc(Cl)c(NC(=O)CC(c2ccccc2)c2ccccc2)c1`?
HCT116 bCat-KO: 86; HCT116 PTEN-null: 69

What do the screens show for `Cc1ccccc1CS(=O)(=O)c1cnc2ccccc2n1`?
H69AR growth 86K: 16*; Fibroblast inh: 76; HCT116 bCat-KO: 15; HUVEC prolif 384: 74; HCT116 PTEN-null: 8

How did Cc1cccc(S(=O)(=O)c2c(N)n(/N=C/c3ccccc3)c3nc4ccccc4nc23)c1 do in these assays?
H69AR growth 86K: 44; Fibroblast inh: 93; HCT116 bCat-KO: 53; HUVEC prolif 384: 99; HCT116 PTEN-null: 53

How did O=S(=O)(c1ccc(Cl)c(C(F)(F)F)c1)N1CCN(CC(O)COCC2CCCO2)CC1 (stereo not given) do in these assays?
H69AR growth 86K: 67; Fibroblast inh: 98; HCT116 bCat-KO: 77; HUVEC prolif 384: 96; HCT116 PTEN-null: 84
